High-throughput results as filed in PubChem BioAssay.
In the library only some 1.1% were active in any assay of this set; here they are far more common.
GASC-1 inh – blocks human GASC-1 demethylase activity. GST-JMJD2C(1-420) H3K9me3 demethylation, DELFIA europium. actives 0.069% (n = 330,000). Q9H3R0. AID 2099. inhibition, % at 2.35 µM;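 active = more than half of a compound's replicate wells show inhibition beyond 50%, single wells judged on their own value; inconclusive = some, but no more than half, of replicates pass 50% inhibition; inactive = no replicate passes 50% inhibition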;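 also: signal counts dimethyl H3K9 product captured on neutravidin plate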
Target sequence (Q9H3R0 1-420 limits assumed): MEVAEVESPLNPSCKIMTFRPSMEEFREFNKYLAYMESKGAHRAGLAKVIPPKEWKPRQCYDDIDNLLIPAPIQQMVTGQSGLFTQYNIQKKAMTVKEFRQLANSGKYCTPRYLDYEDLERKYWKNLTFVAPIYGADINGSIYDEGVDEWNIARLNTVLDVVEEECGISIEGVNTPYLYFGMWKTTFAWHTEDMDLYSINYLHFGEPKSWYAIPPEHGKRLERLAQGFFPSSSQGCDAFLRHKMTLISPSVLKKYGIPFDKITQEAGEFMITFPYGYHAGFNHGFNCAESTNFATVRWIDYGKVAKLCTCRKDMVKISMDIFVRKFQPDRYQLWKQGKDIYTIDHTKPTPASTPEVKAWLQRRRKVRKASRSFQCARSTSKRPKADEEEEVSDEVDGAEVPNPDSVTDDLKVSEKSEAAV
Arrestin-AP2 inh – human beta-arrestin and AP2 interaction inhibition; actives 0.31% (n = 340,000); AID 504490; inhibition, % at 10 µM; FITC-arrestin peptide / GST-AP2 beads, flow cytometry; AP2 beta2 appendage carries R879A mutation;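 active = inhibition above a set limit, near 3 SD of compounds lacking own fluorescence, cut at about 54% in these data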
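Assay system: GST-AP2 R879A bound to glutathione beads, E. coli-expressed; Medium: PBS with 0.05% Tween 20 and 0.1% BSA; Also added: fluorescein-tagged arrestin peptide at 50 nM final; Timing: 12 min plus 1 h, RT; Measured by: flow cytometry, FL1 (488/535 nm); Evaluation: percent drop in bead-associated FITC signal.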
FAS TE block – blocks the thioesterase domain of human fatty acid synthase; actives 0.67% (n = 360,000); inhibition, % at 15 µM; AID 602261; recombinant FAS-TE, OMFH fluorogenic substrate, fluorescence endpoint;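 active = compounds whose normalised, plate-corrected inhibition of enzyme fluorescence in the single-dose primary screen is 50% or more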
SENP1 inh – SENP1 (human) catalytic domain inhibition | actives 0.21% (n = 360,000) | inhibition, % at 10 µM | Q9P0U3 | recombinant SENP1 catalytic domain, CyPet-SUMO1-YPet FRET cleavage;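 active = inhibition at least 30% at 10 µM, raw YFP signal under a set limit, fluorescence ratio 0.5 to 1.5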
Target sequence (Q9P0U3 419-644 limits assumed): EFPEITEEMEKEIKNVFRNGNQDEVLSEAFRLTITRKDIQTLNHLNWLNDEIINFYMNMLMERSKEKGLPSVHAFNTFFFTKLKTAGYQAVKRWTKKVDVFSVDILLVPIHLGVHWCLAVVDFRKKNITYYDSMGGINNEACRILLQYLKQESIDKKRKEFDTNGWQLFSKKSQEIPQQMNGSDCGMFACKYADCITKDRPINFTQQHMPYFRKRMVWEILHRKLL
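Assay system – human recombinant His6-tagged SENP1 catalytic domain enzyme · Input – SENP1 enzyme, 20 pM final · Buffer or medium – Tris pH 8 buffer plus EDTA, NaCl, BME, BSA, NP40, catalase · Schedule – 50 min reaction at room temperature · Technique – FRET read of cyan and yellow fluorescence · Control set – no-enzyme wells low, DMSO-plus-enzyme wells high control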
FAS-TE inh conf – confirmation of human fatty acid synthase thioesterase inhibitors | shares compounds with FAS TE block | recombinant FAS-TE, OMFH fluorogenic substrate, fluorescence | inhibition, % at 15 µM | actives 45% (n = 2,300) | AID 624325;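 active = compounds inhibiting the enzyme by at least 50% at 15 µM in any one of the replicates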
Each line names hits and unclear results; the compound was inactive in the other large screens (follow-up assays come after a bar, where shown).

Cc1cc(/C=C(\C#N)C(=O)Nc2ccc(Cl)cc2)c(C)n1-c1ccc(N2CCOCC2)c([N+](=O)[O-])c1	FAS TE block 78.9 | FAS-TE inh conf inactive
O=C1OCCN1C(=O)[C@H]1[C@H](c2ccc([N+](=O)[O-])cc2)C(c2ccc(F)cc2)=NN1c1ccccc1	FAS TE block 84 (no result: GASC-1 inh) | FAS-TE inh conf inactive
CC(C)(C)c1nnc(NC(=O)Cc2ccccc2[N+](=O)[O-])s1	none
O=C(NCCCN1CCCC1=O)c1sc2ccccc2c1Cl	none
COC(=O)c1ccc(CS(=O)(=O)c2ccc(C)cc2)cc1	none
CCSc1nnc(NC(=O)C2C3C=CC(C3)C2C(=O)O)s1 (stereo not given)	none
CCOC(=O)C1(C)CCCN(C(=O)c2ccc3c(c2)OCO3)C1 (stereo not given)	none (no result: GASC-1 inh, Arrestin-AP2 inh)
O=C(CC1C[C@H](C(=O)N2CCOCC2)[C@@]2(CCC3CCCC3)c3[nH]c4ccccc4c3CCN2C1=O)NCCC1=CCCCC1 (stereo not given in full)	FAS TE block 73.2 | FAS-TE inh conf 38.5
Cc1cc(OCc2nc(N)nc(N)c2-c2ccc(Cl)c(Cl)c2)ccc1[N+](=O)[O-]	FAS TE block 51 (no result: GASC-1 inh) | FAS-TE inh conf inactive
O=C(NNc1nc(-c2ccccc2)c2cc(Br)ccc2n1)c1ccc(S(=O)(=O)N2CCOCC2)cc1	FAS TE block 80 | FAS-TE inh conf inactive
Cc1ccc2occ(/C=N/NC(=O)c3ccc(Cl)cc3)c(=O)c2c1	none
COc1ccc(-c2cc(=O)oc3c(O)c(O)ccc23)cc1	none
O=c1[nH]c2ccc(S(=O)(=O)N3CCCCC3)cc2[nH]c1=O	none
CN1CCN(Cc2nc(Cc3cccc(F)c3)no2)CC1c1ccccc1 (stereo not given)	none
CN(CCO)c1ccc(C=NNc2ccc([N+](=O)[O-])cc2S(=O)(=O)Nc2ccccc2C(=O)O)cc1	none (no result: Arrestin-AP2 inh)
Cc1ccc(S(=O)(=O)/N=C(/Sc2ccccc2C(=O)O)c2ccccc2)cc1	none
CC(C)(C)c1ccc(C(=O)N2CCN(CCNC(=O)C(=O)NCc3ccc(Cl)cc3)CC2)cc1	none
COc1ccc(CN(C)C(=O)COC(=O)c2cc([N+](=O)[O-])ccc2N2CCCC2)c(OC)c1OC	FAS TE block 70 | FAS-TE inh conf 31
CCN(CC)S(=O)(=O)c1ccc(-n2c(=O)c(C(C)C)c(C)n2C)cc1	none
Cc1ccc(C(=O)NC(Cc2c[nH]c3ccccc23)C(=O)O)o1 (stereo not given)	none
COc1cc(/C=C2\SC(=S)N(NS(=O)(=O)c3ccc(C)cc3)C2=O)cc(OC)c1OC	none
O=C(N/N=C/c1coc2ccc(Cl)cc2c1=O)c1cc(O)cc(O)c1	FAS TE block 66.6 | FAS-TE inh conf inactive
CCOc1cc(C(=O)Nc2ccc3c4c(cccc24)C(=O)N3CC)cc(OCC)c1OCC	none
O=C(CCn1c(=O)c2ccccc2n(Cc2cccc([N+](=O)[O-])c2)c1=O)N1CCc2ccccc2C1	FAS TE block 87 | FAS-TE inh conf 47
N#CCCSc1nc(N2CCOCC2)c2c(c1C#N)CCCC2	FAS TE block 55.1 | FAS-TE inh conf 62.1
CC1Cc2ccccc2N1S(=O)(=O)c1cccc(C(=O)Nc2cccnc2)c1 (stereo not given)	none
CC1Cc2ccccc2N1C(=O)COC(=O)c1cccnc1Cl (stereo not given)	none
CN(C)S(=O)(=O)c1ccc(C(=O)Nc2cc(S(=O)(=O)Nc3ccccc3Cl)ccc2N2CCCCC2)cc1	FAS TE block 73 | FAS-TE inh conf inactive
Cc1cc(Br)ccc1NC(=O)C(C)c1ccc([N+](=O)[O-])cc1 (stereo not given)	FAS TE block 55.6 | FAS-TE inh conf 51.4
COc1ccc(C(CNC(=O)COc2ccc(-c3ccccc3)cc2)N2CCOCC2)cc1 (stereo not given)	none
CC(C)CC1NC(=O)c2cc3ccccc3cc2-n2c1nc1ccc(Cl)cc1c2=O (stereo not given)	FAS TE block 73.8 (no result: GASC-1 inh, Arrestin-AP2 inh) | FAS-TE inh conf inactive
Cc1ccc(S(=O)(=O)NN=C2CCC(C(C)(C)C)CC2)cc1[N+](=O)[O-] (stereo not given)	FAS TE block 67 | FAS-TE inh conf 47
O=C(NCCOc1ccccc1)c1cc(C(=O)NCCOc2ccccc2)cc([N+](=O)[O-])c1	FAS TE block 75 | FAS-TE inh conf 77
O=C(CN1CCN(C(=O)c2ccco2)CC1)NCc1ccc(Cl)cc1	none
O=C(O)CCCn1c(O)c(C=C2N=c3ccccc3=N2)sc1=S	none
O=C(CCNC(=O)c1ccc([N+](=O)[O-])cc1)NCc1ccccc1	FAS TE block 60 (no result: GASC-1 inh) | FAS-TE inh conf 72
O=C1c2ccccc2C(=O)N1OS(=O)(=O)c1ccccc1	none (no result: Arrestin-AP2 inh, FAS TE block, SENP1 inh)
COc1ccc(NC(=O)CC2C(=O)N(C)C(=S)N2Cc2cccs2)cc1 (stereo not given)	FAS TE block 50.6 | FAS-TE inh conf 57.6
O=C1CCC(=O)N1CC(=O)N1c2ccccc2Sc2ccccc21	none
CC(C)(C)OC(=O)C[C@H]1C/C=C\C[C@H](CC(=O)NCCO)C(=O)NCCOC1=O	none
CCOC(=O)C1CCN(C(=O)c2cc3cc4ccc(C)cc4nc3o2)CC1	FAS TE block 55 | FAS-TE inh conf 62
O=C1C=C(c2cnc3ccccc3c2)C[C@@H](c2ccc3c(c2)OCO3)C1	none
CCCCc1ccc(/C(C)=N/Nc2cc(N3CCOCC3)nc(C)n2)cc1	FAS TE block 73 | FAS-TE inh conf inactive
CCC(C)(C)C1CCc2[nH]nc(C(=O)NCCN3CCOCC3)c2C1 (stereo not given)	none
O=C(CSc1ccc([N+](=O)[O-])cn1)Nc1cc(C(F)(F)F)ccc1N1CCOCC1	FAS TE block 56 | FAS-TE inh conf inactive
COC(=O)C1=C(C)NC(=O)NC1c1ccc(OC)c(OC)c1 (stereo not given)	none (no result: GASC-1 inh, Arrestin-AP2 inh)
Cc1cc(C)n(C(=O)/C(C#N)=N/Nc2cc(Cl)cc(Cl)c2)n1	FAS TE block 53 | FAS-TE inh conf inactive
COCCN(C(=O)CSc1nnc(C)n1-c1ccc(C)cc1)c1c(N)n(Cc2ccccc2)c(=O)[nH]c1=O	none
O=C(NCCN1C(=O)S/C(=C\c2ccccc2)C1=O)C1CCN(S(=O)(=O)c2cccs2)CC1	FAS TE block 52.7 | FAS-TE inh conf 58.0
CN(C)CCCNC(=O)CC1C[C@H](C(=O)N2CCOCC2)[C@@]2(CCC3CCCC3)c3[nH]c4ccccc4c3CCN2C1=O (stereo not given in full)	FAS TE block 77.8 | FAS-TE inh conf 85.7
COc1ccc2nc3n(c(=O)c2c1)-c1cc2ccccc2cc1C(=O)NC3Cc1ccccc1 (stereo not given)	FAS TE block 78.3 (no result: GASC-1 inh, Arrestin-AP2 inh) | FAS-TE inh conf inactive
